Reference: ChEMBL document CHEMBL3102784, “Salicylanilide diethyl phosphates: synthesis, antimicrobial activity and cytotoxicity” (Bioorg Med Chem, 2014)
Values after ≈ are worked out from the molar mass of the structure shown. Active and inactive are the calls of the source. The calls are words filed in the database; no cut-off is given here.

Legend:
[1] = tested on: Staphylococcus epidermidis; assay: Antibacterial activity against Staphylococcus epidermidis H 6966/08 after 48 hrs by broth microdilution method; assay type: functional; conditions: H 6966/08, 48 h
Procedure, shortened: (§1)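 Broth microdilution in Mueller–Hinton broth, compounds dissolved in DMSO, tested over a dilution series from 500 downward. MIC taken as ≥95% growth reduction (IC95) versus drug-free control. Benzylpenicillin comparator. Readings at 24 and 48 h.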

[2] = tested on: Mycobacterium tuberculosis; assay: Antimycobacterial activity against Mycobacterium tuberculosis H37Rv My 331/88 after 21 days; assay type: functional; conditions: H37Rv My 331/88, 504 h
Procedure, shortened: (§2)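 Micromethod MIC in Šula's semisynthetic medium at 37 °C. Compounds added in DMSO at 1000 down to 0.032 µmol/L. Isoniazid standard in sterile water at 0.5–250 µmol/L. Inocula: H37Rv 10^3, M. avium 10^5, M. kansasii 10^4. Read at 14 and 21 d, plus 7 d for M. kansasii.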

Mycobacterium kansasii [3] = assay: Antimycobacterial activity against Mycobacterium kansasii My 235/80 after 7 days; assay type: functional; conditions: My 235/80, 168 h; procedure, shortened: as §2
Mycobacterium avium [4] = assay: Antimycobacterial activity against isoniazid, rifampicin, ethambutol and ofloxacin-resistant Mycobacterium avium My 330/88 after 21 days; assay type: functional; conditions: My 330/88, 504 h; procedure, shortened: as §2
Candida albicans [5] = assay: Antifungal activity against Candida albicans ATCC 44859 after 48 hrs by broth microdilution method; assay type: functional; conditions: ATCC 44859, 48 h
Procedure, shortened: (§3)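 Broth microdilution in RPMI 1640 with glutamine, fluconazole as reference. For yeasts, MIC is ≥80% growth reduction (IC80) versus control. For filamentous fungi, the value is expressed as IC50. Readings at 24 and 48 h.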

Escherichia coli = assay: Antibacterial activity against Escherichia coli CCM 4517 at 500 micromol/L after 24 to 48 hrs by broth microdilution method; assay type: functional, organism-based; procedure, shortened: as §1
Trichosporon asahii [6] = assay: Antifungal activity against Trichosporon asahii 1188 after 48 hrs by broth microdilution method; assay type: functional; conditions: Trichosporon asahii, 1188, 48 h; procedure, shortened: as §3
Candida tropicalis = assay: Antifungal activity against Candida tropicalis 156 at 500 micromol/L after 24 to 48 hrs by broth microdilution method; assay type: functional, organism-based; procedure, shortened: as §3
[7] = tested on: Staphylococcus epidermidis; assay: Antibacterial activity against Staphylococcus epidermidis H 6966/08 after 24 hrs by broth microdilution method; assay type: functional; conditions: H 6966/08, 24 h; procedure, shortened: as §1
Staphylococcus aureus [8] = assay: Antibacterial activity against Staphylococcus aureus CCM 4516/08 after 48 hrs by broth microdilution method; assay type: functional; conditions: CCM 4516/08, 48 h; procedure, shortened: as §1
Lichtheimia corymbifera [9] = assay: Antifungal activity against Absidia corymbifera 272 after 48 hrs by broth microdilution method; assay type: functional; conditions: Lichtheimia corymbifera, 272, 48 h; procedure, shortened: as §3
HepG2 = assay: Cytotoxicity against human HepG2 cells after 24 hrs by CellTiter assay; assay type: cell-based; conditions: HepG2, 24 h
Procedure, shortened: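 HepG2 cells (passage 27–33) in MEM with 10% FBS, L-glutamine and NEAA, seeded at 1×10^4 per well. Treated next day with compounds at 0.1–100 µM (or 0.1–25 µmol/L), triplicates, <1% DMSO, for 24 h at 37 °C, 5% CO2. MTS reagent added for 2 h, absorbance read at 490 nm. IC50 taken against untreated (100%) and 10% DMSO (0%) controls.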

Pichia kudriavzevii [10] = assay: Antifungal activity against Candida krusei E28 after 48 hrs by broth microdilution method; assay type: functional; conditions: E28, 48 h; procedure, shortened: as §3
[11] = tested on: Trichophyton mentagrophytes; assay: Antifungal activity against Trichophyton mentagrophytes 445 after 120 hrs by broth microdilution method; assay type: functional; conditions: Trichophyton mentagrophytes, 445, 120 h
Procedure, shortened: (§4)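 Filamentous dermatophyte tested by broth microdilution in RPMI 1640 with glutamine, fluconazole as reference. Value expressed as IC50 relative to growth control. Read at 72 and 120 h.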

Klebsiella pneumoniae [12] = assay: Antibacterial activity against Klebsiella pneumoniae D 11750/08 at 500 micromol/L after 24 to 48 hrs by broth microdilution method; assay type: functional, organism-based; procedure, shortened: as §1
Mycobacterium avium [13] = assay: Antimycobacterial activity against isoniazid, rifampicin, ethambutol and ofloxacin-resistant Mycobacterium avium My 330/88 after 14 days; assay type: functional; conditions: My 330/88, 336 h; procedure, shortened: as §2
Nakaseomyces glabratus = assay: Antifungal activity against Candida glabrata 20/I at 500 micromol/L after 24 to 48 hrs by broth microdilution method; assay type: functional, organism-based; procedure, shortened: as §3
Lichtheimia corymbifera [14] = assay: Antifungal activity against Absidia corymbifera 272 after 24 hrs by broth microdilution method; assay type: functional; conditions: Lichtheimia corymbifera, 272, 24 h; procedure, shortened: as §3
[15] = tested on: Trichophyton mentagrophytes; assay: Antifungal activity against Trichophyton mentagrophytes 445 after 72 hrs by broth microdilution method; assay type: functional; conditions: Trichophyton mentagrophytes, 445, 72 h; procedure, shortened: as §4
Enterococcus sp. = assay: Antibacterial activity against Enterococcus sp. J 14365/08 at 500 micromol/L after 24 to 48 hrs by broth microdilution method; assay type: functional, organism-based; procedure, shortened: as §1
Pseudomonas aeruginosa = assay: Antibacterial activity against Pseudomonas aeruginosa CCM 1961 at 500 micromol/L after 24 to 48 hrs by broth microdilution method; assay type: functional, organism-based; procedure, shortened: as §1
Candida albicans [16] = assay: Antifungal activity against Candida albicans ATCC 44859 after 24 hrs by broth microdilution method; assay type: functional; conditions: ATCC 44859, 24 h; procedure, shortened: as §3
Klebsiella pneumoniae [17] = assay: Antibacterial activity against ESBL-positive Klebsiella pneumoniae J 14368/08 at 500 micromol/L after 24 to 48 hrs by broth microdilution method; assay type: functional, organism-based; procedure, shortened: as §1
Mycobacterium kansasii [18] = assay: Antimycobacterial activity against Mycobacterium kansasii 6509/96 after 7 days; assay type: functional; conditions: 6509/96, 168 h; procedure, shortened: as §2
Pichia kudriavzevii [19] = assay: Antifungal activity against Candida krusei E28 after 24 hrs by broth microdilution method; assay type: functional; conditions: E28, 24 h; procedure, shortened: as §3
Mycobacterium kansasii [20] = assay: Antimycobacterial activity against Mycobacterium kansasii 6509/96 after 21 days; assay type: functional; conditions: 6509/96, 504 h; procedure, shortened: as §2
[21] = tested on: Mycobacterium tuberculosis; assay: Antimycobacterial activity against Mycobacterium tuberculosis H37Rv My 331/88 after 14 days; assay type: functional; conditions: H37Rv My 331/88, 336 h; procedure, shortened: as §2
Staphylococcus aureus [22] = assay: Antibacterial activity against methicillin-resistant Staphylococcus aureus H 5996/08 after 24 hrs by broth microdilution method; assay type: functional; conditions: H 5996/08, 24 h; procedure, shortened: as §1
Mycobacterium kansasii [23] = assay: Antimycobacterial activity against Mycobacterium kansasii 6509/96 after 14 days; assay type: functional; conditions: 6509/96, 336 h; procedure, shortened: as §2
Aspergillus fumigatus [24] = assay: Antifungal activity against Aspergillus fumigatus 231 after 24 hrs by broth microdilution method; assay type: functional; conditions: Aspergillus fumigatus, 231, 24 h; procedure, shortened: as §3
Mycobacterium kansasii [25] = assay: Antimycobacterial activity against Mycobacterium kansasii My 235/80 after 14 days; assay type: functional; conditions: My 235/80, 336 h; procedure, shortened: as §2
Aspergillus fumigatus [26] = assay: Antifungal activity against Aspergillus fumigatus 231 after 48 hrs by broth microdilution method; assay type: functional; conditions: Aspergillus fumigatus, 231, 48 h; procedure, shortened: as §3
Trichosporon asahii [27] = assay: Antifungal activity against Trichosporon asahii 1188 after 24 hrs by broth microdilution method; assay type: functional; conditions: Trichosporon asahii, 1188, 24 h; procedure, shortened: as §3
Mycobacterium kansasii [28] = assay: Antimycobacterial activity against Mycobacterium kansasii My 235/80 after 21 days; assay type: functional; conditions: My 235/80, 504 h; procedure, shortened: as §2
Staphylococcus aureus [29] = assay: Antibacterial activity against methicillin-resistant Staphylococcus aureus H 5996/08 after 48 hrs by broth microdilution method; assay type: functional; conditions: H 5996/08, 48 h; procedure, shortened: as §1
Staphylococcus aureus [30] = assay: Antibacterial activity against Staphylococcus aureus CCM 4516/08 after 24 hrs by broth microdilution method; assay type: functional; conditions: CCM 4516/08, 24 h; procedure, shortened: as §1

CCOP(=O)(OCC)Oc1ccc(Cl)cc1C(=O)Nc1ccc(F)cc1
MIC95 [1]: > 500 µM
MIC [2]: 16 µM (≈ 6.43 µg/mL)
MIC (Mycobacterium kansasii [3]): 32 µM (≈ 12.9 µg/mL)
MIC (Mycobacterium avium [4]): 62.5 µM (≈ 25.1 µg/mL)
MIC80 (Candida albicans [5]): > 500 µM
Activity (Escherichia coli): inactive
MIC80 (Trichosporon asahii [6]): > 500 µM
Activity (Candida tropicalis): inactive
MIC95 [7]: > 500 µM
MIC95 (Staphylococcus aureus [8]): 500 µM (≈ 201 µg/mL)
MIC50 (Lichtheimia corymbifera [9]): > 500 µM
IC50 (HepG2): 31.4 µM
MIC80 (Pichia kudriavzevii [10]): > 500 µM
MIC50 [11]: > 500 µM
Activity (Klebsiella pneumoniae [12]): inactive
MIC (Mycobacterium avium [13]): 62.5 µM (≈ 25.1 µg/mL)
Activity (Nakaseomyces glabratus): inactive
MIC50 (Lichtheimia corymbifera [14]): > 500 µM
MIC50 [15]: > 500 µM
Activity (Enterococcus sp.): inactive
Activity (Pseudomonas aeruginosa): inactive
MIC80 (Candida albicans [16]): > 500 µM
Activity (Klebsiella pneumoniae [17]): inactive
MIC (Mycobacterium kansasii [18]): 16 µM (≈ 6.43 µg/mL)
MIC80 (Pichia kudriavzevii [19]): > 500 µM
MIC (Mycobacterium kansasii [20]): 32 µM (≈ 12.9 µg/mL)
MIC [21]: 8 µM (≈ 3.21 µg/mL)
MIC95 (Staphylococcus aureus [22]): > 500 µM
MIC (Mycobacterium kansasii [23]): 32 µM (≈ 12.9 µg/mL)
MIC50 (Aspergillus fumigatus [24]): > 500 µM
MIC (Mycobacterium kansasii [25]): 32 µM (≈ 12.9 µg/mL)
MIC50 (Aspergillus fumigatus [26]): > 500 µM
MIC80 (Trichosporon asahii [27]): > 500 µM
MIC (Mycobacterium kansasii [28]): 32 µM (≈ 12.9 µg/mL)
MIC95 (Staphylococcus aureus [29]): > 500 µM
MIC95 (Staphylococcus aureus [30]): 250 µM (≈ 100 µg/mL)
